The test system of assay [1] is CD4 on 3.L2 T cells. Description: Adhesion frequency assay for direct CD4 binding. More on the design: species or system mouse. To be noted: MCC:I-E^k at >4,000 molecules/μm^2; contact 5s; n≥3 cell pairs, 50 contacts each. The method in brief:
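3.L2 T cells, negatively selected from 6–8-week mouse spleens, were brought by micropipette into repeated 5-s contacts with human RBCs. The RBCs were biotinylated, streptavidin-linked and coated with noncognate MCC:I-E^k at >4,000 molecules/μm². Site densities came from PE-antibody flow cytometry against standard beads. Adhesion was scored from RBC membrane deflection on retraction, with frequency taken from 50 contacts per cell pair.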

In assay [2] the test system is 3.L2 TCR on CD8^+ 3.L2 T cells. Nature of the assay: BFP force-clamp bond lifetime assay, CD8+ 3.L2 T cells. To be noted: for Bond lifetime versus force / Bond type under force: force-clamp, 5-40 pN, CD8+ 3.L2 T cells; for Bond type under force: >300 lifetime events per ligand; for Force at maximum ratio of bond lifetime of Hb to that of the peptide: ratio bond lifetime Hb/peptide vs force (Fig. 6B). The class given is binding, mouse. The method, boiled down: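 Biomembrane force probe force-clamp used beads carrying streptavidin-maleimide and subsaturating biotinylated pMHC-II. Each bond was loaded to a preset force and held constant until it dissociated. pMHC density was adjusted to keep adhesion frequency <20%, for […] single bonds. >300 lifetimes per ligand were taken over 5-40pN, in 5-7 bins. The Hb/peptide lifetime ratio was calculated from the force versus lifetime data.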

The subject of assay [3] is 3.L2 TCR T-cell response. As to conditions: relative activity of well-characterized ligands; ref [6], [36]; cited from earlier work.
Assay [4] concerns 3.L2 TCR. To be noted: 3D SPR; ref [6]; cited from earlier work.
The subject of assay [5] is 3.L2 TCR on T cells. Description: Thermal fluctuation assay. The class given is binding, mouse. To be noted: T cells treated with anti-CD4 GK1.5; zero force. The method, boiled down:
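Cells were pretreated 30min at 4°C with 20μg/ml anti-CD4 GK1.5, and the antibody was kept in the chamber during measurement. A biomembrane force probe bead bearing subsaturating biotinylated pMHC-II contacted the T cell. Bond lifetime ran from reduction to resumption of bead thermal fluctuations. koff was taken from the negative slope of ln(events with lifetime > t_b) versus t_b.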

The subject of assay [6] is 3.L2 TCR on CD4^+ 3.L2 T cells. Nature of the assay: Micropipette adhesion frequency assay, CD4+ 3.L2 T cells. The class given is binding, mouse. To be noted: T cells treated with anti-CD4 GK1.5, 20 μg/ml. The method in brief:
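T cells were incubated 30min at 4°C with 20μg/ml anti-CD4 GK1.5, then tested with the same antibody present. Micropipette contacts were made with pMHC-coated RBCs, and adhesion frequency counted from 50 contacts per cell pair over a range of contact times. A least-squares fit to the probabilistic kinetic equation, using measured TCR and pMHC densities, gave AcKa and koff. On-rate = AcKa × koff.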

Assay [7] addresses CD4 (mouse (endogenous in 3.L2 transgenic mouse T cells)) (UniProt P06332). Description: micropipette adhesion frequency assay.
Sequence of UniProt P06332 (P06332 27-457): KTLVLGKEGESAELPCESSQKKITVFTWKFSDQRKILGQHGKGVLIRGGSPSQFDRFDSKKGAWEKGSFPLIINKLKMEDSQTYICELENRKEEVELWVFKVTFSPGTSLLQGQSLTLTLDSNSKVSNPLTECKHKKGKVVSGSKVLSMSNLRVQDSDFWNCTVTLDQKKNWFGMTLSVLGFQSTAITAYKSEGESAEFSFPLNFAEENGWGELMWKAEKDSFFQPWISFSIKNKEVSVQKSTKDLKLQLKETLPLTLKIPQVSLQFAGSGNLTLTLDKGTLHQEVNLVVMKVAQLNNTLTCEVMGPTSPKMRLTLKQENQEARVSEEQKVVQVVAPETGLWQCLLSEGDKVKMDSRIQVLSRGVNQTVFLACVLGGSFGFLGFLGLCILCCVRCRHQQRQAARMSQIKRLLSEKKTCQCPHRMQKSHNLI

Where only a bound is given, the exact number is not on record here.

Regarding ANERADLIAYLKQATK [MCC], the “Adhesion frequency Pa, noncognate pMHC-II, very high site density” value in assay [1] is reported as under 5%.
GKKVITAFAEGLK [A72]: in assay [2], the “Bond lifetime versus force” value was “decreases monotonically with increasing force”, the “Bond type under force” value was “slip-only bonds” and the “Force at maximum ratio of bond lifetime of Hb to that of the peptide” value is recorded as 10-15 pN. Further, the “Classification of Ligand” value in assay [3] is “Weak antagonist”. Besides, the “Detectability by SPR (earlier work)” value in assay [4] is recorded as “not previously detectable using SPR”.
In the case of GKKVITAFIEGLK [I72], in assay [2], the “Bond lifetime versus force” value is on record as “decreases monotonically with increasing force”, the “Bond type under force” value is on record as “slip-only bonds” and the “Force at maximum ratio of bond lifetime of Hb to that of the peptide” value is recorded as 10-15 pN. The “Classification of Ligand” value in assay [3] was “Antagonist”.
For the substance GKKVITAFNEGLK [Hb], the “Bond type under force” value in assay [2] is recorded as “catch-slip bonds”. The “Classification of Ligand” value in assay [3] is given as “Agonist”. For the same substance, the “2D off-rate, koff (thermal fluctuation assay)*, with CD4 blocking” value in assay [5] was 1.41 ± 0.17 s⁻¹. Further, in assay [6] (calculated as AcKa × koff), the “Effective 2D on-rate, Ackon, with CD4 blocking” value is 3.16 ± 0.42 × 10^−4 μm^4s^−1. Moreover, the “2D off-rate, koff (adhesion frequency assay)**, with CD4 blocking” value in assay [6] (zero force) stood at 1.89 ± 0.31 s⁻¹.
For GKKVITAFTEGLK [T72], in assay [2], the “Bond type under force” value was “catch-slip bonds”. Further, in assay [3], the “Classification of Ligand” value was “Weak agonist”.
Turning to “moth cytochrome c (MCC) peptide 88-103 bound to I-E^k (peptide-MHC)”, the adhesion frequency in assay [7] was under 5%.

Source of the values: article PMC4592802 (Journal of immunology (Baltimore, Md. : 1950), 2015).
